In assay [1] the target is T1, Epidermal growth factor receptor (Homo sapiens, UniProt P00533). The note with it: 5 uM.
The target in assay [2] is T1, Epidermal growth factor receptor. Conditions: 10 uM.
Assay [3] has the same target. The note with it: 10 uM. The source holds these as a separate data set.
For assay [4] the target is unchanged. As to the kind of experiment: In vitro inhibition of intrinsic tyrosine protein kinase activity of the Epidermal growth factor receptor using […]. The method in brief: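 Enzyme source was ER 22 membranes purified on 32% sucrose. Reaction buffer: 20 mM Hepes pH 7.4, 1 mM MnCl2, 0.1 mg/mL BSA, 100 ng/mL EGF. Receptor was preincubated with EGF for 10 min at room temperature, then inhibitor was added. It was stopped with TCA; supernatant was spotted on phosphocellulose paper, washed in phosphoric acid and counted by scintillation.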

Assay [5] has the same target. Conditions: 1.25 uM.
For assay [6] the target is unchanged. The experiment in a line: Inhibition of Epidermal growth factor receptor activity against […] at 10 uM.
The target is the same in assay [7]. Conditions: 10 uM. This is another data set of the same source.
Assay [8] shares this target. Conditions: 10 uM. This is another data set of the same source.
The target is the same in assay [9]. Conditions: 5 uM. This is another data set of the same source.

Bounds are passed on as bounds.

T1 sequence (P00533 whole entry): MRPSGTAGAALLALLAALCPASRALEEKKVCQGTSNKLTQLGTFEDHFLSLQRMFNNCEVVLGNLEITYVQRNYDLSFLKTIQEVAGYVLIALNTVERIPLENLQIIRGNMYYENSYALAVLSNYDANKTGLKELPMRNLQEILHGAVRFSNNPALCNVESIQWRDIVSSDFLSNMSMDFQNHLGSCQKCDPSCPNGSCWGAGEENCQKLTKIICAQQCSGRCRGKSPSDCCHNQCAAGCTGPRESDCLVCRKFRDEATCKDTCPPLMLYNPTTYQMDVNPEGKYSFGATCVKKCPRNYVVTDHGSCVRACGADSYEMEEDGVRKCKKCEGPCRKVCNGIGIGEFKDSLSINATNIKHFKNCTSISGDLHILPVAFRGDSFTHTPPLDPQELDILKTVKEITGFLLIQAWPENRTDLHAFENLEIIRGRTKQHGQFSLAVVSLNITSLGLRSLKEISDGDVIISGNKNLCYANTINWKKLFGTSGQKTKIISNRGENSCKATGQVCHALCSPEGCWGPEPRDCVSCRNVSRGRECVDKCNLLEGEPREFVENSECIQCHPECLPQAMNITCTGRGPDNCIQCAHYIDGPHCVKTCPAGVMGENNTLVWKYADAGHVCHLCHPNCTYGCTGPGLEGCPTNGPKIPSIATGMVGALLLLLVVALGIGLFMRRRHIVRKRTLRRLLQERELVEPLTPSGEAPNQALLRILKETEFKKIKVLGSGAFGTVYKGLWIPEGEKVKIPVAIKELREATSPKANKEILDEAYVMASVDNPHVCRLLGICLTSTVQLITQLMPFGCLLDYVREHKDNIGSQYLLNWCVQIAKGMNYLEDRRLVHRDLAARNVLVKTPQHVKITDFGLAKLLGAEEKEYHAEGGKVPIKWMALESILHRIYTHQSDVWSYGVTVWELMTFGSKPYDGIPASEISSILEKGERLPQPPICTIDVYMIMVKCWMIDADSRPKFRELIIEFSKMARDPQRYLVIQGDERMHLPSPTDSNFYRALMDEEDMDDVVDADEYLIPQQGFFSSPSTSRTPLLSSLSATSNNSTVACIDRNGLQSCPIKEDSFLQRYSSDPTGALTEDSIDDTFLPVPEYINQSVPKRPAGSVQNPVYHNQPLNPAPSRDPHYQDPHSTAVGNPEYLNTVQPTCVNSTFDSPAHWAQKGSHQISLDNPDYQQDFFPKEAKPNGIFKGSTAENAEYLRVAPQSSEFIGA

As to `CC(COC(=O)c1ccc(-c2ccc(-c3ccccc3)cc2O)cc1)CC(C)(C)C` (stereo not drawn), the inhibition in assay [1] is 27%; in [2], 3%.
Compound `COCOc1cc(-c2ccccc2)ccc1-c1ccc(C(=O)O)cc1` yielded an inhibition in [2] of 8%.
`CC(COC(=O)c1ccc(-c2ccc(C(C)(C)C)cc2O)cc1)CC(C)(C)C` (stereo not drawn): the inhibition stood at 25% in assay [1] and 3% in [3].
Take `CC(C)(C)c1ccc(-c2ccc(C(=O)O)cc2)c(O)c1`: in [4], the IC50 is above 10 µM.
`COC(=O)c1ccc(-c2ccc(-c3ccccc3)cc2O)cc1` registered an inhibition in [5] of 41%. In assay [4], inhibition was half-maximal at 14 µM (IC50).
In assay [4], `CC(C)(C)c1cc(O)cc(-c2ccc(C(=O)O)cc2)c1` had a concentration for half-maximal inhibition (IC50) above 50 µM.
Regarding `O=C(NCc1ccccc1)c1ccc(-c2ccc(-c3ccccc3)cc2O)cc1`, in [4], the IC50 was above 1 µM.
`COCOc1c(-c2ccccc2)cccc1-c1ccc(C(=O)OCC(C)CC(C)(C)C)cc1` (stereo not drawn) displayed an inhibition in assay [2] of 16%.
In [3], `CC(COC(=O)c1ccc(-c2cc(O)cc(-c3ccccc3)c2)cc1)CC(C)(C)C` (stereo not drawn) registered an inhibition of 15%.
Same read-out and setting: next, `O=C(NCc1ccccc1)c1ccc(-c2cc(O)cc(-c3ccccc3)c2)cc1`: 5%.
With `COCOc1cc(-c2ccccc2)ccc1-c1ccc(C(=O)OCC(C)CC(C)(C)C)cc1` (stereo not drawn), in [4], the half-inhibitory concentration (IC50) is above 20 µM. Also, the inhibition in assay [1] was determined as 10%.
The compound `COCOc1cc(C(C)(C)C)ccc1-c1ccc(C(=O)OC)cc1` showed a concentration for half-maximal inhibition (IC50) in assay [6] above 10 µM.
The compound `CC(C)(C)c1ccc(-c2ccc(C(=O)NCc3ccccc3)cc2)c(O)c1` had an inhibition in assay [7] of 57%. The compound further yielded a concentration for half-maximal inhibition (IC50) in assay [4] above 5 µM.
In assay [3], `COC(=O)c1ccc(-c2ccc(C(C)(C)C)cc2O)cc1` gave an inhibition of 6%.
As to `CC(COC(=O)c1ccc(-c2cccc(-c3ccccc3)c2O)cc1)CC(C)(C)C` (stereo not drawn), the inhibition in assay [2] came to 11%.
As for `COCOc1cc(-c2ccccc2)ccc1-c1ccc(C(=O)NCc2ccccc2)cc1`, the IC50 in assay [4] is above 1 µM.
Regarding `CC(COC(=O)c1ccc(-c2cc(O)cc(C(C)(C)C)c2)cc1)CC(C)(C)C` (stereo not drawn), the inhibition in assay [3] turned out to be 10%.
`COCOc1cc(-c2ccccc2)ccc1-c1ccc(C(=O)OC)cc1` came in with an inhibition in assay [2] of 2%.
Consider `CC(C)(C)c1cc(O)cc(-c2ccc(CO)cc2)c1`, for which, in assay [8], the inhibition was determined as 21%. In assay [4], this compound showed a half-maximal inhibitory concentration (IC50) above 10 µM.
Take `O=C(NCc1ccccc1)c1ccc(-c2cccc(-c3ccccc3)c2O)cc1`: in assay [4], the half-inhibitory concentration (IC50) was above 5 µM.
With `O=C(O)c1ccc(-c2cc(O)cc(-c3ccccc3)c2)cc1`, the inhibition in assay [3] worked out at 9%.
Regarding `COC(=O)c1ccc(-c2cc(O)cc(C(C)(C)C)c2)cc1`, the 50% inhibitory concentration (IC50) in assay [4] is above 10 µM.
On the same count and under the same terms, then `COCOc1cc(C(C)(C)C)ccc1-c1ccc(C(=O)OCC(C)CC(C)(C)C)cc1` (stereo not drawn), with above 50 µM.
Same read-out and setting: next, `CC(C)(C)c1cc(O)cc(-c2ccc(C(=O)NCc3ccccc3)cc2)c1`: above 5 µM.
In turn, `COCOc1cc(C(C)(C)C)ccc1-c1ccc(C(=O)NCc2ccccc2)cc1` showed an inhibition in assay [9] of 47%. For the same compound, in assay [4], the concentration for half-maximal inhibition (IC50) is above 5 µM.
Regarding `COC(=O)c1ccc(-c2cccc(-c3ccccc3)c2O)cc1`, the IC50 in [4] was above 20 µM.

Usually inhibition stands for how much of the control response was suppressed. Higher therefore signals a response far below the control. Broadly, the IC50 is the midpoint of a concentration-inhibition curve. High values mean weaker potency, low ones greater potency.

Values taken from ChEMBL document CHEMBL1128699, “Inhibition of the EGF-stimulated cellular proliferation of ER 22 cells by hydroxybiphenyl derivatives” (J Med Chem, 1995).
